Columns and labels:
[1] = system: MDA-MB-231; experiment: Prodrug conversion in human MDA-MB-231 cells assessed as belinostat level after 1 day by UHPLC-MS/MS analysis; type: ADME, cell-based; settings: mda-mb-231, 24 h
Method in brief: (§1)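 MDA-MB-231 or HeLa cells were incubated with the pinacol boronate prodrug, and culture medium was sampled daily from day 1 to day 6. The prodrug, boronic acid forms and belinostat were separated, identified and quantified by HPLC coupled to an Orbitrap mass spectrometer. Results are in ng/mL as mean ± SEM of triplicate experiments.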

[2] = system: HeLa; experiment: Antiproliferative activity against human HeLa cells after 72 hrs by resazurin dye based fluorescence assay; type: functional, cell-based
[3] = system: MDA-MB-231; experiment: Prodrug conversion in human MDA-MB-231 cells assessed as (E)-3-((3-(3-(N-phenylsulfamoyl)phenyl)acrylamidooxy)methyl)phenylboronic acid level after 4 days by UHPLC-MS/MS analysis; type: ADME, cell-based; settings: mda-mb-231, 96 h; method in brief: as §1
[4] = system: HeLa; experiment: Prodrug conversion in human HeLa cells assessed as belinostat level after 4 days by UHPLC-MS/MS analysis; type: ADME, cell-based; settings: 96 h; method in brief: as §1
[5] = system: MDA-MB-231; experiment: Prodrug conversion in human MDA-MB-231 cells assessed as (E)-3-((3-(3-(N-phenylsulfamoyl)phenyl)acrylamidooxy)methyl)phenylboronic acid level after 2 days by UHPLC-MS/MS analysis; type: ADME, cell-based; settings: mda-mb-231, 48 h; method in brief: as §1
[6] = system: HeLa; experiment: Prodrug conversion in human HeLa cells assessed as belinostat level after 2 days by UHPLC-MS/MS analysis; type: ADME, cell-based; settings: 48 h; method in brief: as §1
[7] = system: HeLa; experiment: Prodrug conversion in human HeLa cells assessed as (E)-3-((3-(3-(N-phenylsulfamoyl)phenyl)acrylamidooxy)methyl)phenylboronic acid level after 3 days by UHPLC-MS/MS analysis; type: ADME, cell-based; settings: 72 h; method in brief: as §1
[8] = system: MDA-MB-231; experiment: Antiproliferative activity against human MDA-MB-231 cells after 72 hrs by resazurin dye based fluorescence assay; type: functional, cell-based; settings: MDA-MB-231, 72 h
[9] = system: MDA-MB-231; experiment: Prodrug conversion in human MDA-MB-231 cells assessed as (E)-3-((3-(3-(N-phenylsulfamoyl)phenyl)acrylamidooxy)methyl)phenylboronic acid level after 5 days by UHPLC-MS/MS analysis; type: ADME, cell-based; settings: mda-mb-231, 120 h; method in brief: as §1
[10] = system: HeLa; experiment: Prodrug conversion in human HeLa cells assessed as belinostat level after 1 day by UHPLC-MS/MS analysis; type: ADME, cell-based; settings: 24 h; method in brief: as §1
[11] = system: MDA-MB-231; experiment: Prodrug conversion in human MDA-MB-231 cells assessed as belinostat level after 2 days by UHPLC-MS/MS analysis; type: ADME, cell-based; settings: mda-mb-231, 48 h; method in brief: as §1
[12] = system: HeLa; experiment: Prodrug conversion in human HeLa cells assessed as belinostat level after 6 days by UHPLC-MS/MS analysis; type: ADME, cell-based; settings: 144 h; method in brief: as §1
[13] = system: HeLa; experiment: Prodrug conversion in human HeLa cells assessed as (E)-3-((3-(3-(N-phenylsulfamoyl)phenyl)acrylamidooxy)methyl)phenylboronic acid level after 4 days by UHPLC-MS/MS analysis; type: ADME, cell-based; settings: 96 h; method in brief: as §1
[14] = system: MDA-MB-231; experiment: Prodrug conversion in human MDA-MB-231 cells assessed as (E)-3-((3-(3-(N-phenylsulfamoyl)phenyl)acrylamidooxy)methyl)phenylboronic acid level after 3 days by UHPLC-MS/MS analysis; type: ADME, cell-based; settings: mda-mb-231, 72 h; method in brief: as §1
[15] = system: A549; experiment: Antiproliferative activity against human A549 cells after 72 hrs by resazurin dye based fluorescence assay; type: functional, cell-based; settings: A549, 72 h
[16] = system: MDA-MB-231; experiment: Prodrug conversion in human MDA-MB-231 cells assessed as belinostat level after 3 days by UHPLC-MS/MS analysis; type: ADME, cell-based; settings: mda-mb-231, 72 h; method in brief: as §1
[17] = system: HeLa; experiment: Prodrug conversion in human HeLa cells assessed as (E)-3-((3-(3-(N-phenylsulfamoyl)phenyl)acrylamidooxy)methyl)phenylboronic acid level after 2 days by UHPLC-MS/MS analysis; type: ADME, cell-based; settings: 48 h; method in brief: as §1
[18] = system: MDA-MB-231; experiment: Prodrug conversion in human MDA-MB-231 cells assessed as belinostat level after 4 days by UHPLC-MS/MS analysis; type: ADME, cell-based; settings: mda-mb-231, 96 h; method in brief: as §1
[19] = system: MDA-MB-231; experiment: Prodrug conversion in human MDA-MB-231 cells assessed as (E)-3-((3-(3-(N-phenylsulfamoyl)phenyl)acrylamidooxy)methyl)phenylboronic acid level after 6 days by UHPLC-MS/MS analysis; type: ADME, cell-based; settings: mda-mb-231, 144 h; method in brief: as §1
[20] = system: MDA-MB-231; experiment: Prodrug conversion in human MDA-MB-231 cells assessed as (E)-3-((3-(3-(N-phenylsulfamoyl)phenyl)acrylamidooxy)methyl)phenylboronic acid level after 1 day by UHPLC-MS/MS analysis; type: ADME, cell-based; settings: mda-mb-231, 24 h; method in brief: as §1
[21] = system: MDA-MB-231; experiment: Prodrug conversion in human MDA-MB-231 cells assessed as belinostat level after 6 days by UHPLC-MS/MS analysis; type: ADME, cell-based; settings: mda-mb-231, 144 h; method in brief: as §1
[22] = system: HeLa; experiment: Prodrug conversion in human HeLa cells assessed as (E)-3-((3-(3-(N-phenylsulfamoyl)phenyl)acrylamidooxy)methyl)phenylboronic acid level after 1 day by UHPLC-MS/MS analysis; type: ADME, cell-based; settings: 24 h; method in brief: as §1
[23] = system: HeLa; experiment: Prodrug conversion in human HeLa cells assessed as belinostat level after 3 days by UHPLC-MS/MS analysis; type: ADME, cell-based; settings: 72 h; method in brief: as §1
[24] = system: HeLa; experiment: Prodrug conversion in human HeLa cells assessed as (E)-3-((3-(3-(N-phenylsulfamoyl)phenyl)acrylamidooxy)methyl)phenylboronic acid level after 6 days by UHPLC-MS/MS analysis; type: ADME, cell-based; settings: 144 h; method in brief: as §1
[25] = system: HeLa; experiment: Prodrug conversion in human HeLa cells assessed as (E)-3-((3-(3-(N-phenylsulfamoyl)phenyl)acrylamidooxy)methyl)phenylboronic acid level after 5 days by UHPLC-MS/MS analysis; type: ADME, cell-based; settings: 120 h; method in brief: as §1
[26] = system: HeLa; experiment: Prodrug conversion in human HeLa cells assessed as belinostat level after 5 days by UHPLC-MS/MS analysis; type: ADME, cell-based; settings: 120 h; method in brief: as §1
[27] = system: MDA-MB-231; experiment: Prodrug conversion in human MDA-MB-231 cells assessed as belinostat level after 5 days by UHPLC-MS/MS analysis; type: ADME, cell-based; settings: mda-mb-231, 120 h; method in brief: as §1
[28] = Drug uptake in tumor of ovariectomized nu/nu mouse implanted with human MCF7 cells at 10 mg/kg, sc administered once daily for 22 days measured post last dose by HPLC-MS/MS analysis; type: ADME, organism-based, Neoplasm; settings: female, read-out: Drug uptake
Method in brief: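 After 22 days of 10 mg/kg/day subcutaneous dosing in MCF-7 xenograft mice, animals were sacrificed. Tumours were excised, homogenized and extracted, then analysed by HPLC–MS/MS for belinostat and the free boronic acid. Results are expressed as ng/g tissue.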

[29] = system: MCF7; experiment: Antiproliferative activity against human MCF7 cells after 72 hrs by resazurin dye based fluorescence assay; type: functional, cell-based; settings: MCF7, 72 h
[30] = system: MCF7; experiment: Antitumor activity against human MCF7 cells implanted in ovariectomized nu/nu mouse assessed as tumor weight at 10 mg/kg, sc administered once daily for 22 days measured post last dose (reference value: 743 +/- 142 mg); type: functional
[31] = system: MCF7; experiment: Antitumor activity against human MCF7 cells implanted in ovariectomized nu/nu mouse assessed as tumor volume at 10 mg/kg, sc administered once daily for 22 days measured post last dose (reference value: 869 +/- 173 mm3); type: functional
[32] = system: MCF7; experiment: Antitumor activity against human MCF7 cells implanted in ovariectomized nu/nu mouse assessed as tumor volume at 10 mg/kg, sc administered once daily for 22 days measured on day 12 during compound dosing (reference value: 869 +/- 173 mm3); type: functional
[33] = system: MCF-10A; experiment: Cytotoxicity against human MCF10A cells assessed as reduction in cell proliferation at 10 uM after 72 hrs by resazurin dye based fluorescence assay
[34] = system: Mus musculus; experiment: Toxicity in ovariectomized nu/nu mouse implanted with human MCF7 cells assessed as effect on body weight at 10 mg/kg, sc administered once daily for 22 days; type: organism-based; settings: in vivo, 528 h
Method in brief: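 MCF-7 xenograft in mice, dosed 10 mg/kg/day by subcutaneous injection alongside a vehicle group. Treatment ran 22 days. Body weights were compared with the vehicle group, and tumour volume was measured over the same period. At the end, mice were sacrificed and tumours removed.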

[35] = system: MCF7; experiment: Antitumor activity against human MCF7 cells implanted in ovariectomized nu/nu mouse assessed as tumor volume at 10 mg/kg, sc administered once daily for 22 days measured post last dose relative to control; type: functional
[36] = system: MCF7; experiment: Antitumor activity against human MCF7 cells implanted in ovariectomized nu/nu mouse assessed as tumor growth inhibition at 10 mg/kg, sc administered once daily for 22 days measured post last dose relative to control; type: functional; settings: 528 h, read-out: TGI
[37] = Drug level in human MDA-MB-231 cells treated with (E)-3-(3-(N-phenylsulfamoyl)phenyl)-N-(4-(4,4,5,5-tetramethyl-1,3,2-dioxaborolan-2-yl)benzyloxy)acrylamide measured after 1 to 6 days by UHPLC-MS/MS analysis; type: ADME, cell-based; method in brief: as §1
[38] = Drug level in human HeLa cells treated with (E)-3-(3-(N-phenylsulfamoyl)phenyl)-N-(4-(4,4,5,5-tetramethyl-1,3,2-dioxaborolan-2-yl)benzyloxy)acrylamide measured after 1 to 6 days by UHPLC-MS/MS analysis; type: ADME, cell-based; method in brief: as §1

## CC1(C)OB(c2cccc(CONC(=O)/C=C/c3cccc(S(=O)(=O)Nc4ccccc4)c3)c2)OC1(C)C
[1]
  Drug metabolism: Metabolite_Notdetected
[2]
  IC50: 8320 nM
[3]
  Drug metabolism: 198.8 ng/mL
[4]
  Drug metabolism: Metabolite_Notdetected
[5]
  Drug metabolism: 262.9 ng/mL
[6]
  Drug metabolism: Metabolite_Notdetected
[7]
  Drug metabolism: 147.9 ng/mL
[8]
  IC50: 2030 nM
[9]
  Drug metabolism: 168.5 ng/mL
[10]
  Drug metabolism: Metabolite_Notdetected
[11]
  Drug metabolism: Metabolite_Notdetected
[12]
  Drug metabolism: Metabolite_Notdetected
[13]
  Drug metabolism: 134.7 ng/mL
[14]
  Drug metabolism: 199 ng/mL
[15]
  IC50: 3600 nM
[16]
  Drug metabolism: Metabolite_Notdetected
[17]
  Drug metabolism: 188.6 ng/mL
[18]
  Drug metabolism: Metabolite_Notdetected
[19]
  Drug metabolism: 155.8 ng/mL
[20]
  Drug metabolism: 359.1 ng/mL
[21]
  Drug metabolism: Metabolite_Notdetected
[22]
  Drug metabolism: 303.2 ng/mL
[23]
  Drug metabolism: Metabolite_Notdetected
[24]
  Drug metabolism: 66.6 ng/mL
[25]
  Drug metabolism: 97.2 ng/mL
[26]
  Drug metabolism: Metabolite_Notdetected
[27]
  Drug metabolism: Metabolite_Notdetected

## O=C(/C=C/c1cccc(S(=O)(=O)Nc2ccccc2)c1)NO [BELINOSTAT]
[2]
  IC50: 87 nM
[28]
  concentration at 528 h: 23.4 ng/g
[8]
  IC50: 62 nM
[29]
  IC50: 96 nM
[30]
  Activity: 167 mg
[15]
  IC50: 77 nM
[31]
  Activity: 194 mm3
[32]
  Activity: 167 mm3
[33]
  Activity: Non-Toxic
[34]
  Activity: Non-Toxic
[35]
  T/C: 22.3%
[36]
  inhibition in vivo at 10 mg/kg: 77.7%

## O=C(/C=C/c1cccc(S(=O)(=O)Nc2ccccc2)c1)NOCc1cccc(B(O)O)c1
[2]
  IC50: 12900 nM
[8]
  IC50: 2200 nM
[15]
  IC50: 6580 nM

## O=C(/C=C/c1cccc(S(=O)(=O)Nc2ccccc2)c1)NOCc1ccc(B(O)O)cc1
[37]
  Drug metabolism: Metabolite_Detected
[38]
  Drug metabolism: Metabolite_Detected

Reference: ChEMBL document CHEMBL4251664, “Biocompatible Boron-Containing Prodrugs of Belinostat for the Potential Treatment of Solid Tumors” (ACS Med Chem Lett, 2018)
